Assay outcomes from PubChem.
M5 ag: agonists of human muscarinic M5 receptor (CHRM5) | CHO-K1 hM5 cells, Fluo-8 calcium fluorescence; 0% DMSO wells, 100% maximal acetylcholine response | actives 0.19% (n = 360,000) | activation, % at 3 µM | P08912;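 active means activation above the run's mean over test compounds plus 3 SD, cut at about 23% in these data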;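 further: signal is peak over basal fluorescence ratio across the kinetic read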
Target sequence (P08912 whole entry, looked up): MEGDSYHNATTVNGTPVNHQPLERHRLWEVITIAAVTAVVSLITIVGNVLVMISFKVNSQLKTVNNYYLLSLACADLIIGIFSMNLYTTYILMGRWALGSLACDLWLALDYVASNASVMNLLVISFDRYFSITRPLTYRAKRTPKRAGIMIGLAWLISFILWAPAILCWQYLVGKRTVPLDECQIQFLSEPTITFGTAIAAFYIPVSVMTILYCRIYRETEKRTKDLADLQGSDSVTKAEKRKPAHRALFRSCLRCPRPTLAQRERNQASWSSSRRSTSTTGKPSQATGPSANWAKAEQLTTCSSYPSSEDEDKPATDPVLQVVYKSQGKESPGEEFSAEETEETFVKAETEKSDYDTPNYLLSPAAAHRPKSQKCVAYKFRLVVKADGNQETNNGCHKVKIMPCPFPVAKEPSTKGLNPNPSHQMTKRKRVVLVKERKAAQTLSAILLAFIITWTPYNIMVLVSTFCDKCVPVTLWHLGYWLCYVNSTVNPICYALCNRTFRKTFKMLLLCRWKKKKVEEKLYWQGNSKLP
M5 antag: blocks acetylcholine activation of human M5 receptor. inhibition, % at 3 µM. P08912. actives 0.59% (n = 360,000). CHO-hM5 cells, Fluo-8 calcium fluorescence, ACh EC80;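 active means inhibition above a per-plate cutoff, the mean of that plate's test compounds plus 3 SD, cut at about 27% in these data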;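 further: 0% = acetylcholine EC80 with DMSO and 100% = DMSO without agonist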
M1 antag: antagonists of human M1 muscarinic receptor; P11229; CHO-K1 hM1, Fluo-8 calcium fluorescence, ACh EC80 antagonist; inhibition, % at 3 µM; actives 1.3% (n = 360,000); AID 588852;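 active means percent inhibition above its own plate's cutoff, namely the mean of that plate's compound wells plus 3 SD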;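 further: peak over basal fluorescence ratio during 140 s after agonist addition; 0% = ACh EC80 plus DMSO and 100% = DMSO alone without agonist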
CHRM5 PAM: potentiates acetylcholine response at human M5 receptor; activation, % at 3 µM; P08912; actives 0.3% (n = 360,000); AID 624038; CHO-K1 hM5, Fluo-8 calcium, ACh EC20 PAM; 0% = ACh EC20, 100% = ACh EC100;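 active means activation above the run cutoff, the mean activation of all test compounds plus 3 SD, cut at about 18% in these data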
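System – CHO-K1 hM5 cells · Compound – 3 µM, single dose · Incubation – compound preincubation 140 s before EC20 acetylcholine addition · Technique – Fluo-8 calcium fluorescence · Measure – Max/basal fluorescence ratio as % of EC20–EC100 ACh window · Benchmarks – low control EC20 acetylcholine (0%), high control EC100 acetylcholine (100%) · Replication – singlicate, one well per test compound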
CHRM1 PAM: positive allosteric modulators of human M1 muscarinic receptor | P11229 | CHO-K1 hM1, Fluo-8 calcium fluorescence, ACh EC20; 0% = ACh EC20, 100% = maximal ACh | activation, % at 3 µM | actives 0.088% (n = 360,000); in the data active means activation above about 19%, passing the limit was not always enough
CHRM1 agonist: activates human CHRM1 receptor; P11229; CHO-K1 hM1, Fluo-8 calcium fluorescence, agonist mode; 0% DMSO, 100% acetylcholine EC100; activation, % at 3 µM; actives 0.33% (n = 360,000); AID 588814;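 active means activation above the run's mean compound activation plus 3 SD, cut at about 16% in these data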;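 further: peak over basal fluorescence ratio within a 140 s kinetic read after compound addition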
An asterisk follows results filed as active; . = not tested or not shown; ! = not active in a repeat. Rows were chosen to be rich in hits. Some 2% of all compounds tested hit in one or more screens of this group.

SMILES	M5 ag	M5 antag	M1 antag	CHRM5 PAM	CHRM1 PAM	CHRM1 agonist
CCCCCCOc1ccc(/C(C)=N/NC2=NCCN2)cc1[N+](=O)[O-]	-2.2	-6.4	-8.9	5.6	10.4	-9.1
CCOC(=O)[C@]12CCC=C1N(Cc1ccco1)C(=O)[C@H](CC(=O)NCC13CC4CC(CC(C4)C1)C3)C2	1.0	0.6	.	-5.2	.	.
O=C(NCCN1CCCC1)c1ccc(Cn2c(=S)[nH]c3cc4c(cc3c2=O)OCO4)cc1	27.6*	11.7	8.9	-15.1	-19.9	-6.3
COc1ccccc1CNc1nc(NCCN2CCNC2=O)c2sccc2n1	-1.4	6.7	2.6	-9.9	-14.7	-8.1
O=C(NCc1cccnc1)C1CCCN(S(=O)(=O)c2cccc3nsnc23)C1 (centres undefined)	-4.6	11.8	38.2*	-15.7	-21.6	-9.2
CC1(C(=O)Nc2cccc(Oc3ccccc3)c2)CCN1C1Cc2ccccc2C1 (centres undefined)	-0.8	-6.9	12.9	-1.1	-10.5	-4.1
O=C(COc1ccc(Br)cc1)NCCCNC(=O)c1cccnc1	-2.0	3.2	-17.1	-0.4	15.2	0.7
CN(C(=O)COC(=O)c1ccc(CN2CCCC2=O)cc1)c1ccccc1	-1.0	7.6	67.7*	-10.1	-28.5	-7.9
C=CCn1c(=O)[nH]c2cc(C(=O)N3CCN(c4ccc(C(C)=O)cc4)CC3)ccc2c1=O	0.1	1.0	-10.7	-4.5	5.1	-2.4
CNC(=S)N1N=C(c2ccc(OC)cc2)CC1c1ccc(Cl)cc1Cl (centres undefined)	-2.5	1.3	-11.3	-7.7	-4.5	-11.2
CCCCN1CCc2[nH]c(=S)[nH]c(=O)c2C1	1.6	0.5	-19.8	1.9	24.6*	-2.6
Cc1nc2ccc(NS(=O)(=O)c3c(F)cc(F)cc3Br)cc2s1	5.9	20.8	37.2*	-13.9	-15.4	-1.4
Cc1cccc(N2CCN(C(=O)C3CC(=O)N(c4ccc5c(c4)OCCO5)C3)CC2C)c1 (centres undefined)	9.7	0.2	29.9*	-26.0	-17.9	2.0
O=C(c1ccc(NS(=O)(=O)c2ccccc2)cc1)N1CCN(c2ccccc2)CC1	5.2	-0.3	-5.6	-3.9	14.2	3.0
Cc1c(NC(=S)NC(=O)c2ccc(Cl)cc2)c(=O)n(-c2ccccc2)n1C	-2.0	12.3	20.0	-12.3	-8.2	-3.2
Cc1ccnc(SCC(=O)Nc2sc3c(c2C#N)CCCC3)n1	2.4	30.0*	28.9	-16.4	-9.8	1.4
O=c1oc2c3c4c(cc2c(C(F)(F)F)c1CCN1CCOCC1)CCCN4CCC3	10.4	10.1	15.2	-6.3	-3.3	25.1*
CCSc1nsc(NC(=O)Nc2ccccc2Cl)n1	6.7	4.9	18.2	-16.5	-12.8	-0.3
CN(C(=O)CSc1nc2ccccc2n1C)C1CCS(=O)(=O)C1 (centres undefined)	0.3	2.5	29.1*	-4.8	-3.4	-4.2
O=C(NN=Cc1ccccc1C(=O)O)C(=O)NN=Cc1ccccc1C(=O)O	-0.4	2.2	-12.4	-1.6	15.7	2.7
COc1ccc([C@H]2CC(=O)C[C@@H](CCn3cccn3)O2)cc1	1.8	-0.1	.	-2.7	.	.
CCc1ccc(NC(=S)NC2CC3CCCC(C2)N3Cc2cccs2)cc1 (centres undefined)	-2.8	12.9	26.8*	-20.4	-22.0	0.8
COc1cc(/C=N/NC(=O)CCN2CCN(C(c3ccccc3)c3ccccc3)CC2)ccc1O	-10.0	-2.2	27.9*	-13.1	-28.0	-11.1
COc1ccc(OC)c(CN2CCN(C(=O)c3cc(S(=O)(=O)Nc4ccccc4OC)ccc3C)CC2)c1	1.2	-9.3	-1.4	-1.9	0.7	-0.7
CCN1CCN(CCNC(=O)c2ccc(/C=C3\Sc4ccccc4N(Cc4ccccc4F)C3=O)cc2)CC1	-13.9	17.7	46.9*	-32.4	-22.6	-0.7
SMILES	M5 ag	M5 antag	M1 antag	CHRM5 PAM	CHRM1 PAM	CHRM1 agonist
CN1CCC(=C(c2ccccc2)c2ccc(Br)cc2)CC1	-14.9	29.5*	53.7*	-34.5	-14.2	11.0
CCOC(=O)c1ccc2[nH]c(C)cc(=O)c2c1	0.6	0.3	-17.5	3.9	11.5	-1.4
CC1CCCC(C)N1C(=O)COC(=O)c1cc(F)c(F)cc1Cl (centres undefined)	-8.2	2.3	28.1*	-4.4	-9.2	-7.9
CCOC(=O)C1CCN(c2c(C(=O)c3ccccc3)cnc3ccc(CC)cc23)CC1	0.9	-4.8	-2.3	-1.2	-0.6	-1.3
NC1=NC(=O)/C(=C\c2cccnc2)S1	-4.5	-1.1	-1.1	0.9	11.2	-5.2
COc1ccc(NC(=O)C2CCC(N3C(=O)C4C5C=CC(C5)C4C3=O)CC2)cc1 (centres undefined)	2.9	-11.5	-6.3	-0.6	2.7	-2.2
O=C(CSCC(=O)N1CCCCC1)Nc1nc(-c2ccc(Cl)s2)cs1	5.4	18.3	31.1*	-19.7	-7.8	0.5
CC1CCC(C(C)C)C(OC(=O)COC(=O)c2cccn2C)C1 (centres undefined)	-4.2	-0.9	-3.1	-8.3	2.0	-4.5
Cc1ccccc1-c1nc(NCCN(C)C)nc2ccsc12	-3.7	56.2*	88.2*	-19.6	-29.1	-8.1
CCN1CCN(C(=O)N(c2ccccc2)c2ccccc2)CC1	-9.0	7.1	42.4*	-14.8	-21.0	-9.4
COc1ccc(CN2CCCC(C(=O)c3ccc(SC)cc3)C2)cc1Cn1cccn1 (centres undefined)	-19.8	18.2	88.3*	-25.7	-24.8	-4.1
Cc1ccc(CN2C(=O)c3ccccc3C2c2nnnn2-c2c(C)cccc2C)cc1 (centres undefined)	-5.1	1.1	.	-3.2	.	.
C[C@H](CO)N1C[C@H](C)[C@@H](CN(C)S(=O)(=O)c2cccs2)Oc2c(NC(=O)Nc3ccc4c(c3)OCO4)cccc2C1=O	-2.9	7.3	-2.4	-13.2	-2.6	-6.6
CC1(C(=O)NCc2ccccc2)CSCC(=O)N1CCOc1ccccc1 (centres undefined)	-2.4	-6.9	.	4.7	.	.
O=C(C[C@@H]1CC[C@@H]2[C@H](COC[C@H](O)CN2C(=O)Nc2ccc(F)cc2)O1)NCCc1ccncc1	0.7	0.3	.	-1.1	.	.
CC(C)C1Cc2[nH]c(=S)[nH]c(=O)c2C(c2ccc(F)cc2)O1 (centres undefined)	2.5	2.2	7.2	5.0	-12.0	-2.2
COc1ccc(/C=N/NC(=O)c2ccc(CN3c4cccc5cccc(c45)S3(=O)=O)cc2)cc1	-2.0	11.9	-10.2	-6.8	-6.7	16.2*
